In ChEMBL document CHEMBL3097988, “Synthesis and characterization of new N-(4-(4-chloro-1H-imidazol-1-yl)-3-methoxyphenyl)amide/sulfonamide derivatives as possible antimicrobial and antitubercular agents” (2014):
≈ marks a conversion by molar mass, not a printed value.

Legend:
Type in all cases: functional
[1] = test system: Rhizopus; experiment: Antimicrobial activity against Rhizopus sp. after 3 to 4 days by serial plate dilution method
In short: (§1)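 Fungal MIC by serial plate dilution. Sabouraud agar (peptone, D-glucose, agar; pH 5.7) plates seeded with saline spore suspension, dried 1 h at 37 °C. Wells punched and filled with compound in DMSO; DMSO-only control. Triplicate plates held 3–4 days at 37 °C; inhibition zone diameter measured. Amphotericin B positive control. Tested range […] per mL.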

[2] = test system: Candida albicans; experiment: Antimicrobial activity against Candida albicans after 3 to 4 days by serial plate dilution method; in short: as §1
[3] = test system: Aspergillus flavus; experiment: Antimicrobial activity against Aspergillus flavus after 3 to 4 days by serial plate dilution method; in short: as §1
[4] = test system: Staphylococcus aureus; experiment: Antimicrobial activity against Staphylococcus aureus ATCC 25923 after 16 to 18 hrs by […]
[5] = test system: Mycobacterium tuberculosis; experiment: Antimicrobial activity against Mycobacterium tuberculosis H37Rv ATCC 27294 after 7 days by resazurin assay; details: H37Rv ATCC 27294, 168 h
In short: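 Resazurin microtitre assay. Cultures were grown in Middlebrook 7H9 with 10% OADC and added to fresh medium in 96-well plates. Test compounds came from 2 mg/mL DMF stocks, with DMF-only controls. Plates were incubated 7 days at 37 °C, then resazurin was added and read after 1 h at 37 °C. MIC was the lowest concentration preventing the blue-to-pink change.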

[6] = test system: Mycobacterium tuberculosis; experiment: Antimicrobial activity against Mycobacterium tuberculosis H37Rv ATCC 27294 at 1 to 100 ug/ml after 7 days by resazurin assay
In short: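 Preliminary screen at three concentrations (1, 10 and 100) by resazurin microtitre assay. Cultures were grown in Middlebrook 7H9 with 10% OADC, and compounds came from 2 mg/mL DMF stocks with DMF controls. Plates were incubated 7 days at 37 °C, and resazurin colour was read after 1 h. Inhibition was scored as no blue-to-pink change.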

[7] = test system: Escherichia coli; experiment: Antimicrobial activity against Escherichia coli ATCC 25922 after 16 to 18 hrs by […]
[8] = test system: Mycolicibacterium smegmatis; experiment: Antimicrobial activity against Mycobacterium smegmatis (MC2) ATCC 19420 after 7 days by resazurin assay; details: (MC2) ATCC 19420, 168 h
[9] = test system: Mycolicibacterium fortuitum; experiment: Antimicrobial activity against Mycobacterium fortuitum ATCC 19542 after 7 days by resazurin assay; details: ATCC 19542, 168 h
[10] = test system: Klebsiella pneumoniae; experiment: Antimicrobial activity against Klebsiella pneumoniae ATCC 13883 after 16 to 18 hrs by serial plate dilution method
In short: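 Bacterial MIC by serial dilution in Mueller-Hinton broth adjusted to pH 5.0 with phosphate buffer. Tubes inoculated with standardized bacterial suspension, incubated 16–18 h at 37 °C. MIC read as lowest concentration with no visible growth. Range […] per mL. DMSO as negative control, ciprofloxacin as positive control.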

Row | Compound | MIC [1] [µg/mL] | MIC [2] [µg/mL] | MIC [3] [µg/mL] | MIC [4] [µg/mL] | MIC [5] [µg/mL] | inhibition (INH) [6] [%] | MIC [7] [µg/mL] | MIC [8] [µg/mL] | MIC [9] [µg/mL] | MIC [10] [µg/mL]
1 | C[C@@H]1[C@H](O)[C@@H](C)/C=C/C=C/C=C/C=C/C=C/C=C/C=C/[C@H](O[C@@H]2O[C@H](C)[C@@H](O)[C@H](N)[C@@H]2O)C[C@@H]2O[C@](O)(C[C@@H](O)C[C@@H](O)[C@H](O)CC[C@@H](O)C[C@@H](O)CC(=O)O[C@H]1C)C[C@H](O)[C@H]2C(=O)O [AMPHOTERICIN B] | 16 (≈ 17.3 µM) | 8 (≈ 8.66 µM) | 8 (≈ 8.66 µM) |  |  |  |  |  |  | 
2 | COc1cc(NS(=O)(=O)c2cccs2)ccc1-n1cnc(Cl)c1 | 128 (≈ 346 µM) | 64 (≈ 173 µM) | 256 (≈ 692 µM) | 128 (≈ 346 µM) | 1.25 (≈ 3.38 µM) | 90 | 64 (≈ 173 µM) | 1.25 (≈ 3.38 µM) | 1.25 (≈ 3.38 µM) | 256 (≈ 692 µM)
3 | COc1ccc(C(=O)Nc2ccc(-n3cnc(Cl)c3)c(OC)c2)cc1 | > 256 | > 256 | 256 (≈ 715 µM) | > 256 |  | 0 | > 256 |  |  | 256 (≈ 715 µM)
4 | COc1cc(NS(=O)(=O)c2ccccc2)ccc1-n1cnc(Cl)c1 | 64 (≈ 176 µM) | 128 (≈ 352 µM) | 128 (≈ 352 µM) | 8 (≈ 22 µM) | 5 (≈ 13.7 µM) | <90 | 64 (≈ 176 µM) | 10 (≈ 27.5 µM) |  | 128 (≈ 352 µM)
5 | COc1cc(NS(=O)(=O)c2ccco2)ccc1-n1cnc(Cl)c1 | 256 (≈ 724 µM) | 128 (≈ 362 µM) | 64 (≈ 181 µM) | 128 (≈ 362 µM) | 5 (≈ 14.1 µM) | <90 | 64 (≈ 181 µM) | 10 (≈ 28.3 µM) |  | > 256
6 | COc1cc(NC(=O)c2cccc([N+](=O)[O-])c2Cl)ccc1-n1cnc(Cl)c1 | > 256 | 128 (≈ 314 µM) | 256 (≈ 629 µM) | 128 (≈ 314 µM) | 1.25 (≈ 3.07 µM) | 90 | > 256 | 1.25 (≈ 3.07 µM) | 1.25 (≈ 3.07 µM) | 128 (≈ 314 µM)
7 | COc1cc(NS(=O)(=O)c2cccc(C(C)C#N)c2)ccc1-n1cnc(Cl)c1 (configuration not stated) | 256 (≈ 614 µM) | 64 (≈ 154 µM) | 128 (≈ 307 µM) | 64 (≈ 154 µM) | 2.5 (≈ 6 µM) | <90 | 128 (≈ 307 µM) | 2.5 (≈ 6 µM) |  | 64 (≈ 154 µM)
8 | COc1cc(NC(=O)c2ccc(Cl)cc2Cl)ccc1-n1cnc(Cl)c1 | 128 (≈ 323 µM) | > 256 | 128 (≈ 323 µM) | 128 (≈ 323 µM) | 5 (≈ 12.6 µM) | <90 | 64 (≈ 161 µM) | 10 (≈ 25.2 µM) |  | > 256
9 | O=C(O)c1cn(C2CC2)c2cc(N3CCNCC3)c(F)cc2c1=O [CIPROFLOXACIN] |  |  |  | 8 (≈ 24.1 µM) |  |  |  |  |  | 16 (≈ 48.3 µM)
10 | COc1cc(NC(=O)c2ccc(C(F)(F)F)cc2)ccc1-n1cnc(Cl)c1 | 64 (≈ 162 µM) | 32 (≈ 80.9 µM) | 128 (≈ 323 µM) | 128 (≈ 323 µM) | 1.25 (≈ 3.16 µM) | 90 | 64 (≈ 162 µM) | 2.5 (≈ 6.32 µM) | 1.25 (≈ 3.16 µM) | 64 (≈ 162 µM)
11 | COc1cc(NC(=O)Cc2cccc(C(F)(F)F)c2)ccc1-n1cnc(Cl)c1 | > 256 | 128 (≈ 312 µM) | 256 (≈ 625 µM) | 128 (≈ 312 µM) | 2.5 (≈ 6.1 µM) | <90 | 256 (≈ 625 µM) | 10 (≈ 24.4 µM) | 10 (≈ 24.4 µM) | 64 (≈ 156 µM)
12 | COc1cc(NS(=O)(=O)c2cccc([N+](=O)[O-])c2Cl)ccc1-n1cnc(Cl)c1 | 256 (≈ 578 µM) | 64 (≈ 144 µM) | 128 (≈ 289 µM) | 8 (≈ 18 µM) | 2.5 (≈ 5.64 µM) | <90 | 128 (≈ 289 µM) | 2.5 (≈ 5.64 µM) |  | 32 (≈ 72.2 µM)
